Source: ChEMBL document CHEMBL1152323, “Polyoxygenated methyl cyclohexanoids from a terrestrial ampelomyces fungus” (J Nat Prod, 2009)
≈ marks a conversion by molar mass, not a printed value. Calls of active or inactive are those of the source. The calls are words filed in the database; no cut-off is given here.

Key:
[1] = system: Penicillium decumbens; test: Inhibition of Penicillium decumbens alpha-rhamnosidase at 10 mM
[2] = system: Prunus dulcis; test: Inhibition of almond beta glucosidase at 10 uM
[3] = Inhibition of Saccharomyces cerevisiae alpha glucosidase
How it was run: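 Baker's yeast α-glucosidase (0.2 U/mL solution) in 0.2 M phosphate buffer pH 6.8 was preincubated with compound at 37 °C for 30 min. 2.5 mM p-nitrophenyl α-D-glucopyranoside solution was then added and the mixture incubated 5 min at 37 °C. The reaction was stopped with 0.1 M Na₂CO₃ and A405 read before and after reaction. Percent inhibition was taken against a buffer-only control, with acarbose as positive control, giving IC50 in mM ± SD.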

[4] = system: Staphylococcus aureus; test: Antimicrobial activity against Staphylococcus aureus by almar blue assay; format: functional
How it was run: (§1)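 Microplate Alamar Blue broth assay: bacteria at 2 × 10⁵ cfu/mL in MHB with 8% Alamar Blue; serial 2-fold compound dilutions in DMSO added (2 µL to 78 µL culture); ceftazidime reference; incubated at 32 °C until growth controls turned pink; fluorescence ex 530/em 590 nm; % inhibition, triplicate averaged; MIC50 and MIC90 interpolated from concentration–inhibition curves.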

[5] = system: Escherichia coli; test: Antimicrobial activity against Escherichia coli by almar blue assay; format: functional
How it was run: as §1

[6] = system: Proteus vulgaris; test: Antimicrobial activity against Proteus vulgaris by almar blue assay; format: functional
How it was run: as §1

[7] = system: Pseudomonas aeruginosa; test: Antimicrobial activity against Pseudomonas aeruginosa by almar blue assay; format: functional
How it was run: as §1

With `C[C@H]1C[C@H](O)[C@@H]2O[C@@H]2[C@H]1O` (relative stereo) [AMPELOMIN B] the Activity [1] was “inactive”, the Activity [2] was “inactive” and the IC50 [3] was > 10 mM.

For `C[C@H]1C[C@H](O)[C@@H](O)C[C@H]1O` (relative stereo) [AMPELOMIN C], the Activity [1] was “inactive”, the Activity [2] was “inactive” and the IC50 [3] was 6.12 mM.

For `C[C@H]1C[C@H](O)[C@H](O)C[C@H]1O` (relative stereo) [AMPELOMIN D], the Activity [1] was “inactive”, the Activity [2] was “inactive” and the IC50 [3] was > 10 mM.

In the case of `C[C@H]1C[C@H](O)[C@H](O)C[C@@H]1O` (relative stereo) [AMPELOMIN E], the Activity [1] is reported as “inactive”, the Activity [2] is reported as “inactive” and the IC50 [3] is reported as 5.93 mM.

In the case of `C[C@H]1C[C@@H](O)[C@@H](O)C[C@@H]1O` (relative stereo) [AMPELOMIN F], the Activity [1] is reported as “inactive”, the Activity [2] is reported as “inactive” and the IC50 [3] is reported as > 10 mM.

In the case of `Cc1cccc(O)c1C(=O)O[C@H]1[C@H](O)[C@@H](O)[C@@H](C)C[C@@H]1O` (relative stereo) [AMPELOMIN G], the Activity [1] is reported as “inactive”, the Activity [2] is reported as “inactive” and the IC50 [3] is reported as 1.74 mM.

In the case of `C[C@H]1O[C@H](O[C@H]2[C@H](O)[C@@H](O)[C@@H](O[C@H]3[C@H](O)[C@@H](O)C(O)O[C@@H]3CO)O[C@@H]2CO)[C@H](O)[C@@H](O)[C@@H]1N[C@H]1C=C(CO)[C@@H](O)[C@H](O)[C@H]1O` (stereo partly drawn) [ACARBOSE], the IC50 [3] is reported as 0.03 mM.

In the case of `C[C@H]1C[C@@H](O)C=CC1=O` [AMPELOMIN A], the MIC50 [4] is reported as 54.9 µM (≈ 6.93 µg/mL), the MIC90 [4] is reported as 234 µM (≈ 29.5 µg/mL) and the Activity [1] is reported as “inactive”. For the same compound, the Activity [2] was “inactive”, the MIC50 [5] was 89.9 µM (≈ 11.3 µg/mL) and the MIC90 [5] was 265 µM (≈ 33.4 µg/mL). The MIC50 [6] was 51.6 µM (≈ 6.51 µg/mL), the MIC90 [6] was 202 µM (≈ 25.5 µg/mL) and the IC50 [3] was 3.59 mM. The MIC50 [7] was 63.5 µM (≈ 8.01 µg/mL) and the MIC90 [7] was 1020 µM (≈ 128 µg/mL).

Compound `CC(C)(O/N=C(\C(=O)N[C@@H]1C(=O)N2C(C(=O)[O-])=C(C[n+]3ccccc3)CS[C@H]12)c1csc(N)n1)C(=O)O` [CEFTAZIDIME] has an MIC50 [4] of 3.11 µM (≈ 1.7 µg/mL), an MIC90 [4] of 14.7 µM (≈ 8.01 µg/mL) and an MIC50 [5] of 0.37 µM (≈ 0.202 µg/mL). The MIC90 [5] was 0.46 µM (≈ 0.251 µg/mL), the MIC50 [6] was 0.18 µM (≈ 0.0984 µg/mL) and the MIC90 [6] was 0.21 µM (≈ 0.115 µg/mL). It also gave an MIC50 [7] of 0.73 µM (≈ 0.399 µg/mL) and an MIC90 [7] of 3.94 µM (≈ 2.15 µg/mL).
